Screening data: PubChem BioAssay, The Scripps Research Institute Molecular Screening Center
The list is not random: actives were taken first. Their share in the collection is about 4.5%.
TAAR1 antagonist = human TAAR1 antagonism; CHO RD-HGA16 TAAR1, Fluo-8 calcium fluorescence, antagonist; inhibition, % at 3 µM; AID 624466; 1.5% of 360,000 active;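 active = inhibition above a per-plate cutoff, the mean inhibition of test compounds on that plate plus 3 SD, cut at about 49% in these data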
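Material: RD-HGA16 CHO cells with stable hTAAR1 and Gα16; Dosing: single nominal final test compound concentration of 3 µM; Schedule: seeding 17-24 h prior, 75-min 37 °C, 30-min RT dye loading; Detection: kinetic Fluo-8 calcium fluorescence measurement; Measure: % inhibition from peak post-agonist over basal fluorescence ratio; Benchmarks: vehicle and agonist controls.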
OX1R antag-1 = blocks the human orexin 1 receptor | O43613 | OX1R-expressing cells, FRET antagonist read-out | inhibition, % at 6.6 µM | 1.8% of 330,000 active; in the data active = inhibition mostly above about 38%, no sharp cut-off; inactive = mostly below about 40%
Target sequence (O43613 whole entry, looked up): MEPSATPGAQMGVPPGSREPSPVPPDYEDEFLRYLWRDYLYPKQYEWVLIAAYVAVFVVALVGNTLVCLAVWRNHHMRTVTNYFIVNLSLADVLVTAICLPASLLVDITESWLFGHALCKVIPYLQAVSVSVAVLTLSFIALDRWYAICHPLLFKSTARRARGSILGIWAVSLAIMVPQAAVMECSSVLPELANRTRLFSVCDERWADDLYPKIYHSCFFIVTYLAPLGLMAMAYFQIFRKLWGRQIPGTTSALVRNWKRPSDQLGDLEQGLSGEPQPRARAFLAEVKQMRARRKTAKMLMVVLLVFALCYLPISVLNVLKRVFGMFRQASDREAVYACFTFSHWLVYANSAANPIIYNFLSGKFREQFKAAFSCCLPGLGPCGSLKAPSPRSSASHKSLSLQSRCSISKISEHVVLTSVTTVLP
CHO parental Ca = counter-screen: ATP calcium response change in parental CHO cells; parental CHO-K1, ATP-induced calcium, Fluo-8 fluorescence; inhibition, % at 5.6 µM; 0.63% of 330,000 active; AID 463079;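 active = inhibition above that plate's mean sample inhibition plus 3 SD, cut at about 26% in these data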
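Material: Parental CHO cells | Reagent: ATP | Compound dosing: Single nominal dose of 5.6 µM per compound | Detection: Intracellular calcium via Fluo-8 no-wash fluorescent dye | Read-out: % inhibition of ATP-induced calcium mobilization | Benchmarks: Low control ATP plus DMSO, high control DMSO only | Replicates: Singlicate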
TAAR1 agonist = agonists of human TAAR1. Q96RJ0. CHO RD-HGA16 TAAR1, Fluo-8 calcium fluorescence; vehicle wells 0%, saturating PEA agonist 100%. activation, % at 3 µM. 0.99% of 360,000 active;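 active = activation above the mean activation of all test compounds in the run plus 3 SD, cut at about 38% in these data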
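Repeats: no replicates (n 1) | Material: CHO-derived RD-HGA16 cells with stable Gα16 and human TAAR1 | Technique: Kinetic Fluo-8 calcium fluorescence | Schedule: 17-24 h seeding, 75 min 37 °C dye, 30 min RT | Evaluation: % activation from peak over basal fluorescence ratio, DMSO-to-PEA scaled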
GPR7 antagonist = blocks human GPR7 receptor signaling; AID 1861; GPR7-expressing cells, fluorescence antagonist assay; inhibition, % at 4.4 µM; 1.1% of 290,000 active; P48145; in the data active = inhibition above about 16%, passing the limit was not always enough;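 note: cells stimulated with the agonist NPW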
Target sequence (P48145 whole entry, looked up): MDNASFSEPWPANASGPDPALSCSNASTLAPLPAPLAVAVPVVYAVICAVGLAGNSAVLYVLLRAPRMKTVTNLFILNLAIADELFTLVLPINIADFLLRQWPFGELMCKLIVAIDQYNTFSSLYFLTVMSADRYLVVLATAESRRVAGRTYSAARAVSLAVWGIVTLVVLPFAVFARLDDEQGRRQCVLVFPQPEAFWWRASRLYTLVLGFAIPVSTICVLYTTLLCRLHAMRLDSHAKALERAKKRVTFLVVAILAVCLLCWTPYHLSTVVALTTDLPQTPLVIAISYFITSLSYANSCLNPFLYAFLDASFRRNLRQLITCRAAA
OX1R antag-2 = blocks the human orexin 1 receptor; inhibition, % at 5 µM; CHO/OX1R cells, Fluo-8 calcium fluorescence, orexin A; O43613; 0.43% of 330,000 active;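 active = inhibition above its plate's threshold, mean inhibition of all tested compounds on the plate plus 3 SD, cut at about 37% in these data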
GPR7 antag conf = human GPR7 antagonism, confirmation assay. shares compounds with GPR7 antagonist. GPR7-expressing cells, calcium fluorescence antagonist mode. inhibition, % at 4.4 µM. 52% of 2,400 active; in the data active = inhibition above about 24%;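 note: stimulated with the GPR7 agonist NPW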
MCHR1 antag = MCHR1 (human) antagonism in GPR7 counter-screen; shares compounds with GPR7 antagonist; MCHR1-expressing cells, fluorescence antagonist assay; inhibition, % at 4.4 µM; 62% of 2,400 active; AID 2148; in the data active = inhibition above about 22%
OX1R Ca confirm = OX1R (human) antagonism, confirmed. shares compounds with OX1R antag-2. CHO/OX1R cells, orexin A calcium Fluo-8 fluorescence. inhibition, % at 5 µM. 38% of 1,100 active. AID 492963; in the data active = inhibition above about 29%
CHO Ca triplic = signal in parental CHO cells, OX1R antagonist counter-screen; AID 492965; parental CHO-K1, ATP-induced calcium, Fluo-8 fluorescence; shares compounds with OX1R antag-2; inhibition, % at 5.6 µM; 9.3% of 1,100 active;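 active = inhibition above a per-plate limit, the mean inhibition of that plate's test compounds plus 3 SD, cut at about 25% in these data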
OX1R HTRF confirm = OX1R (human) antagonism, HTRF confirmed; shares compounds with OX1R antag-1; OX1R-expressing cells, HTRF antagonist assay; inhibition, % at 6.6 µM; 49% of 1,800 active; AID 492964; in the data active = inhibition above about 55%;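 note: CHO cells expressing OX1R stimulated with orexin A at about EC80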
CHO-K1 HTRF = signal in parental CHO-K1 cells, OX1R antagonist counter-screen | inhibition, % at 6.6 µM | HTRF counterscreen | shares compounds with OX1R antag-1 | AID 493232 | 48% of 1,800 active; in the data active = inhibition above about 17%
TAAR1 ag conf = human TAAR1 agonism, confirmed; shares compounds with TAAR1 agonist; CHO RD-HGA16 TAAR1, Fluo-8 calcium fluorescence; scaled: DMSO 0%, maximal phenethylamine 100%; activation, % at 3 µM; 82% of 2,400 active; AID 651783;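 active = activation above a cutoff set at the run's mean compound activation plus 3 SD, cut at about 39% in these data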
Ga16 ag counter = counter-screen for TAAR1 agonists: nonselective agonists in parental cells. shares compounds with TAAR1 agonist. CHO-Ga16 parental, Fluo-8 calcium fluorescence; normalized to maximal ATP response, DMSO zero. activation, % at 3 µM. 50% of 2,400 active;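 active = activation above the run cutoff, the mean activation over all tested wells plus 3 SD, cut at about 12% in these data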
TAAR1 desens = counter-screen for human TAAR1 agonists: agonists that desensitize TAAR1 | shares compounds with TAAR1 agonist | CHO RD-HGA16 hTAAR1, Fluo-8 calcium, beta-PEA response inhibition | inhibition, % at 3 µM | 46% of 2,400 active | AID 651951;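 active = inhibition above the run cutoff, the mean inhibition of all test compounds plus 3 SD, cut at about 49% in these data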;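 note: beta-PEA stimulus applied at its EC80; loss of beta-PEA calcium signal after compound pretreatment read as receptor desensitization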
Ga16 nonsel ant = counter-screen for TAAR1 agonists: nonselective Ga16 antagonists | 39% of 2,400 active | inhibition, % at 3 µM | CHO-Ga16 ATP-induced calcium, Fluo-8 fluorescence | shares compounds with TAAR1 agonist | AID 651952;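 active = inhibition above the plate's mean compound inhibition plus 3 SD, computed per plate, cut at about 22% in these data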
Hits are given with their value; i = inactive; nt = no result given; + = active, no number; ! = not confirmed by another sample.

SMILES	TAAR1 antagonist	OX1R antag-1	CHO parental Ca	TAAR1 agonist	GPR7 antagonist	OX1R antag-2	OX1R Ca confirm	CHO Ca triplic	others
COC(=O)C1=C(c2ccc(F)cc2OCc2ccccc2)C[C@@H]2CC[C@H]1N2C(=O)NCc1ccc(C)cc1	59.7	i	i	i	nt	56.2	i	i
CC[C@H](C)[C@@H]1NC(=O)CNC(=O)c2csc(n2)[C@H](C(C)(C)O)OC(=O)C(C)(C)[C@H](CCCC(C)(Cl)Cl)OC(=O)c2csc1n2	i	nt	nt	i	nt	nt	nt	nt
CC1(C)CSC(=NCc2ccccc2)N1	88.2	i	i	132.3	86.7	i	62.8	35.3	GPR7 antag conf=95.6;MCHR1 antag=102.3;TAAR1 ag conf=111.3;Ga16 ag counter=81.0;TAAR1 desens=95.0;Ga16 nonsel ant=67.7
C=CC(=O)OCCO	i	nt	nt	i	nt	nt	nt	nt
Oc1ccc(C2NCc3ccccc3-n3cccc32)cc1Cl (stereo not given)	i	i	i	i	i	i	i	i
O=[N+]([O-])c1ccc(N2CCOCC2)c2ccncc12	i	106.6	i	i	i	i	nt	nt	OX1R HTRF confirm=i;CHO-K1 HTRF=65.1
O=[N+]([O-])c1ccc(N2CCCC2)c(F)c1Br	i	i	i	i	i	i	nt	nt
COC(=O)c1cccc(NC(=O)N2C[C@H]3C[C@@H](C2)c2cccc(=O)n2C3)c1	i	i	i	i	i	i	nt	nt
CC[C@@H](CO)NC(=O)[C@@H]1C=C2c3cccc4c3c(cn4C)C[C@H]2N(C)C1	i	84.0!	i	i	i	i	nt	nt	OX1R HTRF confirm=i;CHO-K1 HTRF=19.0
O=P(Nc1ccccc1)(Nc1ccccc1)Oc1ccccc1	i	i	i	i	i	i	nt	nt
Brc1ccc2c(c1)-n1nncc1CNC2	i	nt	nt	i	nt	nt	nt	nt
CCC(CO)NC(=O)C1C=C2c3cccc4[nH]cc(c34)CC2N(C)C1 (stereo not given)	i	i	i	i	i	i	nt	nt
COc1ccc(CCNC2CCCCCC2)cc1	i	i	i	i	i	i	nt	nt
CCCCCCn1c(=O)c(C(=O)Nc2ncccc2C)c(O)c2ccccc21	73.6	i	i	106.0	i	i	i	i	TAAR1 ag conf=54.5;Ga16 ag counter=30.0;TAAR1 desens=i;Ga16 nonsel ant=35.2
Cc1cc(O)c2c(c1)OC(C)(C)C1=C2CC(C)CC1 (stereo not given)	i	i	i	i	i	i	nt	nt
COC(=O)C1=C(c2ccccc2OCc2ccccc2)C[C@@H]2CC[C@H]1N2C(=O)NCCOc1ccccc1Cl	i	52.6	i	i	nt	61.6	33.0	i	OX1R HTRF confirm=70.1;CHO-K1 HTRF=i
CCCOP(=O)(OCCC)C(NC(=O)c1ccccc1)=C(Cl)Cl	i	i	i	i	i	i	nt	nt
C=CCn1c(O)c(C(CC)=NCC2CCCO2)c(=O)[nH]c1=O (stereo not given)	i	i	i	i	i	i	nt	nt
CCCCCCCCn1sccc1=O	i	i	i	i	nt	37.0	36.1	i
COC(=O)C1=C(c2cccc(OCc3ccccc3)c2)C[C@@H]2CC[C@H]1N2C(=O)NCc1ccccc1	i	i	i	i	nt	i	nt	nt
COc1cc(C(=S)N2CCOCC2)cc(OC)c1OC(=O)Cc1ccccc1	i	i	i	i	i	i	nt	nt
O=C1CC=C2C3CC4N(CCC45c4cc(O)c(O)cc4N1C25)CC3=CCBr (stereo not given)	i	nt	nt	i	nt	nt	nt	nt
O=C(/C=C/c1ccc(Cl)cc1)NC(=S)N1C[C@H]2C[C@H](C1)c1cccc(=O)n1C2	i	i	i	i	i	i	nt	nt
O=C(O)C(Cc1cnc[nH]1)NS(=O)(=O)c1ccc(Cl)cc1 (stereo not given)	i	i	i	i	i	i	i	i
CC(=O)Nc1ccccc1C(=O)OCC(=O)c1ccc2ccccc2c1	i	i	i	i	i	44.1	32.4	i
SMILES	TAAR1 antagonist	OX1R antag-1	CHO parental Ca	TAAR1 agonist	GPR7 antagonist	OX1R antag-2	OX1R Ca confirm	CHO Ca triplic	others
COC(=O)c1c2[n+](cc3cc(OC)c(OC)cc13)CCc1cc(OC)c(OC)cc1-2	i	i	i	i	nt	i	nt	nt
CCN(CCO)c1ccc(N=Cc2c(O)n(C)c(=S)[nH]c2=O)cc1	i	i	i	i	i	i	nt	nt
O=c1[nH]c(O)c(N=Nc2cc([N+](=O)[O-])ccc2O)c(=O)[nH]1	i	+	i	i	i	i	nt	nt	OX1R HTRF confirm=71.2;CHO-K1 HTRF=93.2
Cn1cc(/C=C2\C(=O)NC(=O)N(c3ccccc3)C2=O)c2ccccc21	i	i	i	i	i	54.4	i	i
CC(C)CCn1c(=O)c(C(=O)NCc2ccco2)c(O)c2ccccc21	i	i	i	i	i	i	nt	nt
Cc1nc2c(=O)n(C)c(=O)nc-2n(C)n1	i	+	i	i	i	i	nt	nt	OX1R HTRF confirm=84.0;CHO-K1 HTRF=99.9
COC(=O)C1=C(c2cccc(OCc3ccccc3)c2)C[C@@H]2CC[C@H]1N2C(=O)NCc1ccccc1OC	i	i	i	i	nt	51.7	i	i
COc1cccc(OP(=O)(Nc2ccccc2)Oc2cccc(OC)c2)c1	nt	59.6	i	nt	i	45.0	29.0	i	OX1R HTRF confirm=i;CHO-K1 HTRF=i
Cc1cccc(C)c1-n1nnnc1C(CCc1ccccc1)N1CCC2(CC1)C(=O)NCN2c1ccccc1 (stereo not given)	i	nt	nt	i	nt	nt	nt	nt
